Compounds with a hit are over-represented: about 4.8% of the library has one in this group of screens.
ATG4B inhibitor: ATG4B protease inhibitors, primary screen, biochemical, fluorescence, uHTS; Cysteine protease ATG4B (Homo sapiens), Q9Y4P1; ATG4B cleavage of LC3-PLA2, NBD-HPC fluorescence, 1 h; inhibition, % at 8.33 µM; 340,000 compounds, 0.51% hits; AID 504462, 2011; in the data active means inhibition above about 40%
Target sequence (Q9Y4P1 whole entry, looked up): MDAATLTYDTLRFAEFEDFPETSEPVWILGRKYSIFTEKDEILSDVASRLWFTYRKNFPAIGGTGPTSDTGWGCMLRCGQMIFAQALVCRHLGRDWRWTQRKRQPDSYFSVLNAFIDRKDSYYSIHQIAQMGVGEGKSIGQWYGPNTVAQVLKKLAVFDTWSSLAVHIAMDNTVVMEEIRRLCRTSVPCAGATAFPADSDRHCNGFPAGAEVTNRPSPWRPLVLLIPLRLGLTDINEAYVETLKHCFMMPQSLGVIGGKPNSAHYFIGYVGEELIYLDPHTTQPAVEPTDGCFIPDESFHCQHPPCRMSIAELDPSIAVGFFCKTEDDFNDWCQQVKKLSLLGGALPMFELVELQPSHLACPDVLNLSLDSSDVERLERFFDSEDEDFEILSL
NALP1 inh: NALP1 inflammasome inhibitors in reconstituted yeast, colorimetric, S. cerevisiae, triplicate retest; inhibition, % at 10 µM; S. cerevisiae NALP1/ASC/caspase-1 growth, X-gal OD620, 72 h; 280,000 compounds, 0.61% hits; AID 2071, 2009; in the data active means inhibition mostly above about 24%, no sharp cut-off; inactive means mostly below about 32%
ALR H2O2 inh: inhibitors of human ALR sulfhydryl oxidase, primary screen, biochemical, H2O2 detection, HRP-luminol luminescence, single point; purified ALR, DTT oxidation; inhibition, % (test concentration not listed); 290,000 compounds, 3.8% hits; AID 485317, 2010;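 active means mean replicate inhibition above about 79%, with every replicate also reaching it, limit read from the data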
Target sequence (P55789 whole entry, looked up): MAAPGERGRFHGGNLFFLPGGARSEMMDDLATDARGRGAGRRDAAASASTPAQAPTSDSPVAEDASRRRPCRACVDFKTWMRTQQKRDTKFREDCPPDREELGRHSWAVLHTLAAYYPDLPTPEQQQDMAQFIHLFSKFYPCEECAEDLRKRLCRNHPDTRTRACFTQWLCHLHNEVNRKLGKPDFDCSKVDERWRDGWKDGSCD
Calb FLC: C. albicans growth inhibition with fluconazole, primary screen, CaCi-2 strain, Alamar Blue fluorescence | C. albicans CaCi-2 (fluconazole-resistant clinical isolate) + fluconazole, 48 h | growth inhibition, % (no concentration beside the values) | 300,000 compounds, 0.57% hits | AID 1979, 2009;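 active means growth inhibition above about 58% in most replicates, limit read from the data, passing the limit was not always enough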;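 further: all wells also contain fluconazole at 8 µg/ml as a sub-toxic cotreatment; 0% = median of DMSO wells and 100% = median of geldanamycin control wells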
UCH37 DUB inh: inhibitors of human UCH37 deubiquitinase, primary screen, biochemical, Ub-AMC cleavage, fluorescence | purified proteasome/UCH37 | inhibition, % (no concentration beside the values) | 330,000 compounds, 0.33% hits | AID 588478, 2011;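 active means mean inhibition over replicate wells above about 20%, limit read from the data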;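 further: 0% = compound-free wells with enzyme and 100% = wells lacking proteasome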
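Test system – human UCH37 enzyme supplied as purified proteasome complex · Incubation – 30 min preincubation with enzyme, 25 min cleavage at room temperature · Detection – AMC fluorescence from Ub-AMC cleavage, excitation 355 nm, emission 460 nm · Benchmarks – no-proteasome wells (full inhibition) and compound-free wells (no inhibition)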
NLRP3 yeast inh: NALP3 inflammasome inhibitors in reconstituted yeast, primary screen, luminescence, uHTS. Yeast reconstituted NLRP3/ASC/caspase-1, beta-gal luminescence, 24 h. inhibition, % at 10 µM. 330,000 compounds, 0.39% hits. AID 2825, 2010;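 active means inhibition of 50% or more; inactive means inhibition below 50%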;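 further: plate controls were induced DMSO wells for no effect and uninduced yeast grown without galactose for full effect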
Active calls of the source: *.

Screening CCCCOc1ccc(CCN)cc1Cl returned ATG4B inhibitor 13.2, NALP1 inh 47.5*, ALR H2O2 inh 25.9, Calb FLC -5.2, UCH37 DUB inh 1.5 and NLRP3 yeast inh 41.0.
For NC(N)=NN=Cc1cn(-c2ccccc2)nc1-c1cccs1 the results were UCH37 DUB inh -9.4.
Screening Cc1cnc(-n2c(=S)[nH]c3ccccc3c2=O)s1 returned ATG4B inhibitor 5.0, ALR H2O2 inh 96.7* and NLRP3 yeast inh 6.6.
Cc1cc(C)c2c(c1)-c1cc(C)nn1C(c1cccnc1)N2 (stereo not drawn) was read as ATG4B inhibitor -7.9, NALP1 inh 17.0, ALR H2O2 inh 99.4*, Calb FLC 2.9, UCH37 DUB inh 1.5 and NLRP3 yeast inh -2.4.
CCOc1cccc(N2C(=O)/C(=C/c3ccco3)C(=O)NC2=S)c1 was read as ATG4B inhibitor 16.1, NALP1 inh -11.0, Calb FLC -4.9, UCH37 DUB inh 7.2 and NLRP3 yeast inh 21.8.
Cc1c(C=NO)c2ccccc2n1C was read as UCH37 DUB inh 0.6.
Screening CC(C)NC(=O)Cn1cc(C(=O)c2ccccc2)c2ccccc21 returned ATG4B inhibitor -6.6, NALP1 inh 3.5, ALR H2O2 inh 2.5, Calb FLC -1.8, UCH37 DUB inh 2.4 and NLRP3 yeast inh 6.4.
CCC12C=CCN3CCC4(c5cc(Br)c(OC)cc5N(C)C4C(O)(C(=O)OC)C1OC(C)=O)C32 (stereo not drawn) was read as ATG4B inhibitor -21.4, NALP1 inh 3.9, ALR H2O2 inh 84.7*, Calb FLC 2.3, UCH37 DUB inh 6.4 and NLRP3 yeast inh 3.3.
Screening COc1ccc(CCN)cc1O returned ATG4B inhibitor 3.5, ALR H2O2 inh 2.8, UCH37 DUB inh 2.5 and NLRP3 yeast inh 26.6.
Screening NC(=O)c1ccc(C(=O)Nc2ccc([As](=O)(O)O)cc2)cc1 returned NALP1 inh 16.2, ALR H2O2 inh -1.2, Calb FLC 1.0, UCH37 DUB inh 1.3 and NLRP3 yeast inh -1.8.
`CCn1cc(C(=O)c2ccccc2)c2ccccc21` gave ATG4B inhibitor 7.8, NALP1 inh 15.0, ALR H2O2 inh 4.7, Calb FLC 97.5*, UCH37 DUB inh 3.4 and NLRP3 yeast inh 26.6.
For C=CCn1c(O)c(/C=N/NC(=O)CCCC)c(=O)[nH]c1=S the results were ATG4B inhibitor 1.0, NALP1 inh 10.1, ALR H2O2 inh 90.0*, Calb FLC -2.3 and NLRP3 yeast inh -9.7.
For CCOC(=O)c1c(N=CC2C(=O)NC(=O)NC2=O)sc2c1CCC2 the results were UCH37 DUB inh 1.4.
Cc1cc(O)c2c(c1)C(=O)C13C(=C2O)C(=O)[C@H]2[C@@H](O)[C@@H]1[C@H]1[C@H](O)[C@@H]3C(=O)C3=C(O)c4c(O)cc(C)cc4C(=O)C312 (stereo partly drawn) was read as ATG4B inhibitor -12.6, UCH37 DUB inh 28.3* and NLRP3 yeast inh 21.2.
Screening O=c1[nH]c(=S)n(CCC2=CCCCC2)c(O)c1/C=N/Nc1ccccc1 returned ATG4B inhibitor 0.7, ALR H2O2 inh 97.0*, Calb FLC 2.7, UCH37 DUB inh 1.4 and NLRP3 yeast inh -5.7.
CCn1nc(-c2cccs2)nc2c(=O)n(C)c(=O)nc1-2 was read as ATG4B inhibitor 86.0*, NALP1 inh 33.1* and UCH37 DUB inh 95.2*.
Screening Oc1ccc(C=NNP(=S)(c2ccccc2)c2ccccc2)cc1 returned UCH37 DUB inh 3.8.
Screening CCN(CC)c1ccc(N=Cc2c(O)n(-c3ccccc3)c(=O)[nH]c2=O)cc1 returned ATG4B inhibitor -3.8, ALR H2O2 inh 81.4*, Calb FLC 20.5, UCH37 DUB inh 3.9 and NLRP3 yeast inh 10.9.
For O=C1C(Cl)=CC(=Nc2ccc(O)cc2)C=C1Cl the results were ATG4B inhibitor 4.7, ALR H2O2 inh 99.0*, UCH37 DUB inh 1.9 and NLRP3 yeast inh -4.4.
Cn1c(O)c(C(=Nc2ccccc2)SCc2ccccc2Cl)c(=O)n(C)c1=O was read as ATG4B inhibitor -5.9, ALR H2O2 inh 96.3*, Calb FLC 2.3, UCH37 DUB inh 4.0 and NLRP3 yeast inh 13.6.
Cc1ccc(/C=C2\C(=O)NC(=S)N(c3ccc(F)cc3)C2=O)o1 was read as ATG4B inhibitor 4.9, NALP1 inh 9.1, ALR H2O2 inh -0.2, Calb FLC -5.9, UCH37 DUB inh 2.4 and NLRP3 yeast inh 22.9.
`Cc1cc(C)cc(N2C(=O)/C(=C\c3ccc(N4CCN(C)CC4)o3)C(=O)NC2=S)c1` gave ATG4B inhibitor -4.3, NALP1 inh -6.9, ALR H2O2 inh -2.5, Calb FLC -1.2, UCH37 DUB inh 23.6* and NLRP3 yeast inh 27.6.
`COc1ccc(-[n+]2c(-c3ccccc3)cc(-c3ccccc3)cc2-c2ccccc2)cc1` gave ATG4B inhibitor 9.6, ALR H2O2 inh 13.1, Calb FLC 108.4*, UCH37 DUB inh 5.9 and NLRP3 yeast inh 9.4.
For CCOc1ccc(-n2c(O)c(C=Nc3ccc(N(CC)CC)cc3)c(=O)[nH]c2=O)cc1 the results were ATG4B inhibitor -8.3, NALP1 inh 13.4, ALR H2O2 inh -0.8, Calb FLC inconclusive, UCH37 DUB inh -1.2 and NLRP3 yeast inh 12.6.
NC(=N[N+](=O)[O-])N1CCN(C(=O)c2ccccn2)CC1 was read as UCH37 DUB inh 1.1.
Oc1ccc(/C=N/NP(=S)(c2ccccc2)c2ccccc2)c(O)c1O was read as ATG4B inhibitor -9.8, NALP1 inh -5.5, ALR H2O2 inh 98.8*, Calb FLC 104.2* and NLRP3 yeast inh -0.1.
Screening O=C1NC(=S)N(c2ccccc2)C(=O)/C1=C/c1ccco1 returned ATG4B inhibitor 58.6*, NALP1 inh 17.2, ALR H2O2 inh 98.6*, Calb FLC 0.8 and NLRP3 yeast inh 21.6.
